Results published in ChEMBL document CHEMBL4020757, “Lathyrol and epoxylathyrol derivatives: Modulation of Cdr1p and Mdr1p drug-efflux transporters of Candida albicans in Saccharomyces cerevisiae model” (Bioorg Med Chem, 2017).
Values after ≈ are worked out from the molar mass of the structure shown.

Key:
[1] = test system: Candida albicans; assay: Inhibition of Candida albicans MDR1 expressed in Saccharomyces cerevisiae AD assessed as ratio of compound MIC80 in combinantion with fluconazole to compound alone MIC80 for Saccharomyces cerevisiae AD by checkerboard method
Procedure, shortened: (§1)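 Checkerboard per CLSI with 10⁴ cells of AD-CDR1, AD-MDR1 or AD1-8u⁻, grown 48 h at 30 °C. Fluconazole 4-209 μM crossed with compound 0.25-400 μM, growth read by optical density. Compound FIC is the compound MIC in combination with fluconazole divided by its MIC alone.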

[2] = test system: Saccharomyces cerevisiae; assay: Antifungal activity against Saccharomyces cerevisiae AD1-8u(-) after 48 hrs; format: functional
Procedure, shortened: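 S. cerevisiae AD1-8u⁻ control strain revived from glycerol stock on YEPD plates and grown in YEPD at 30 °C. 10⁴ cells exposed to compound at 0.25-400 μM for 48 h at 30 °C. Growth read as optical density, with no-inhibitor growth as 100%. MIC80 is the concentration giving 80% growth inhibition. Means ± SD of duplicates from at least three independent experiments.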

[3] = test system: Saccharomyces cerevisiae; assay: Resistance index, ratio of MIC80 for Saccharomyces cerevisiae AD over-expressing Candida albicans MDR1 to MIC80 for Saccharomyces cerevisiae AD1-8u(-); format: functional
Procedure, shortened: (§2)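 Yeast (10⁴ cells) grown in YEPD at 30 °C for 48 h with inhibitors at 0.25-400 μM (DMSO stocks); growth read by optical density, inhibitor-free growth set as 100%. MIC80 = concentration giving 80% growth inhibition. RI = MIC80 in AD-CDR1 or AD-MDR1 divided by MIC80 in control AD1-8u⁻. Means ± SD, duplicate samples, at least three independent experiments.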

[4] = test system: Candida albicans; assay: Inhibition of Candida albicans MDR1 expressed in Saccharomyces cerevisiae AD assessed as potentiation of fluconazole-induced antifungal activity against Saccharomyces cerevisiae AD by checkerboard method
Procedure, shortened: (§3)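 Checkerboard per CLSI in AD1-8u⁻ control, AD-CDR1 or AD-MDR1 cells (10⁴ cells) grown 48 h at 30 °C. Fluconazole 4-209 μM crossed with compound 0.25-400 μM. Growth read by optical density. FIC of each agent is its MIC in combination divided by its MIC alone. FICI is the sum of the fluconazole and compound FICs, with values below 0.5 taken as synergy.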

[5] = test system: Saccharomyces cerevisiae; assay: Resistance index, ratio of MIC80 for Saccharomyces cerevisiae AD over-expressing Candida albicans CDR1 to MIC80 for Saccharomyces cerevisiae AD1-8u(-); format: functional; procedure, shortened: as §2
[6] = test system: Candida albicans; assay: Inhibition of Candida albicans CDR1 expressed in Saccharomyces cerevisiae AD assessed as potentiation of fluconazole-induced antifungal activity against Saccharomyces cerevisiae AD by measuring fold reduction in fluconazole MIC80 by checkerboard method
Procedure, shortened: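 AD-CDR1 cells (10⁴) grown 48 h at 30 °C in a CLSI checkerboard, fluconazole 4-209 μM crossed with compound 0.25-400 μM, growth read by optical density. Fold reduction is derived from the fluconazole MIC alone versus the fluconazole MIC in combination.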

[7] = test system: Saccharomyces cerevisiae; assay: Potentiation of fluconazole-induced antifungal activity against Saccharomyces cerevisiae AD1-8u(-) by checkerboard method; format: functional; procedure, shortened: as §3
[8] = test system: Candida albicans; assay: Inhibition of Candida albicans MDR1 expressed in Saccharomyces cerevisiae AD assessed as reduction in nile red dye efflux at 70 uM after 30 mins by flow cytometry relative to control
Procedure, shortened: (§4)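 AD-CDR1 or AD-MDR1 cells grown in YEPD at 30 °C with shaking from OD600 0.1 to 0.25, then resuspended as a 5% suspension in 1:2 YEPD:water. Nile Red (final 7 μM) added with or without compound at 70 μM, 30 min at 30 °C. Cells washed twice and 10,000 cells analysed by flow cytometry. Efflux rate expressed relative to untreated control cells. Means ± SD, three independent experiments.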

[9] = test system: Saccharomyces cerevisiae; assay: Antifungal activity against Saccharomyces cerevisiae AD over-expressing Candida albicans MDR1 after 48 hrs; format: functional; procedure, shortened: as §2
[10] = test system: Saccharomyces cerevisiae; assay: Synergistic antifungal activity against Saccharomyces cerevisiae AD1-8u(-) assessed as ratio of compound MIC80 in combinantion with fluconazole to compound alone MIC80 by checkerboard method; format: functional; procedure, shortened: as §1
[11] = test system: Candida albicans; assay: Inhibition of Candida albicans CDR1 expressed in Saccharomyces cerevisiae AD assessed as reduction in nile red dye efflux at 70 uM after 30 mins by flow cytometry relative to control; procedure, shortened: as §4
[12] = test system: Candida albicans; assay: Inhibition of Candida albicans CDR1 expressed in Saccharomyces cerevisiae AD assessed as ratio of compound MIC80 in combinantion with fluconazole to compound alone MIC80 for Saccharomyces cerevisiae AD by checkerboard method; procedure, shortened: as §1
[13] = test system: Candida albicans; assay: Inhibition of Candida albicans CDR1 expressed in Saccharomyces cerevisiae AD assessed as potentiation of fluconazole-induced antifungal activity against Saccharomyces cerevisiae AD by checkerboard method; procedure, shortened: as §3
[14] = Lipophilicity, log P of the compound; format: physicochemical; conditions: octanol/water
[15] = test system: Saccharomyces cerevisiae; assay: Antifungal activity against Saccharomyces cerevisiae AD over-expressing Candida albicans CDR1 after 48 hrs; format: functional; procedure, shortened: as §2

Question: For `CCC(=O)O[C@@H]1[C@@H]2[C@@H](OC(C)=O)[C@]3(CC[C@H]4[C@@H](/C=C(\C)C(=O)[C@@]2(OC(C)=O)C[C@@H]1C)C4(C)C)CO3`, which Ratio [1] is on record?
Answer: 1

Question: And the MIC80 [2]?
Answer: 510 µM (≈ 250 µg/mL)

Question: And the Ratio [3]?
Answer: 0.97

Question: And the fractional inhibitory concentration index (FICI) [4]?
Answer: 1.3

Question: And the Ratio [5]?
Answer: 0.98

Question: What about the fold change (FC) [6] of the same compound?
Answer: 23

Question: What about the “fractional inhibitory concentration index (FICI)” value [7] of the same compound?
Answer: 2

Question: And the inhibition [8]?
Answer: 20%

Question: And the MIC80 [9]?
Answer: 498 µM (≈ 244 µg/mL)

Question: What about the Ratio [10] of the same compound?
Answer: 1

Question: And the inhibition [11]?
Answer: 10%

Question: And the Ratio [12]?
Answer: 0.5

Question: What about the fractional inhibitory concentration index (FICI) [13] of the same compound?
Answer: 0.54

Question: What about the logP [14] of the same compound?
Answer: 2.32

Question: And the MIC80 [15]?
Answer: 501 µM (≈ 246 µg/mL)

Question: Which results are given for `C=C1CC[C@H]2[C@@H](/C=C(\C)C(=O)[C@@]3(O)C[C@H](C)[C@H](O)[C@@H]3[C@H]1OC(=O)c1cccc(C(F)(F)F)c1)C2(C)C`?
Answer: Ratio [1]: 1; MIC80 [2]: 988 µM (≈ 500 µg/mL); Ratio [3]: 0.87; fractional inhibitory concentration index (FICI) [4]: 1.3; Ratio [5]: 0.99; fold change (FC) [6]: 52; fractional inhibitory concentration index (FICI) [7]: 2; inhibition [8]: 25%; MIC80 [9]: 867 µM (≈ 439 µg/mL); Ratio [10]: 1; inhibition [11]: 70%; Ratio [12]: 0.5; fractional inhibitory concentration index (FICI) [13]: 0.52; logP [14]: 3.41; MIC80 [15]: 982 µM (≈ 497 µg/mL)

Question: With `C/C1=C\[C@@H]2[C@H](CC[C@]3(CO3)[C@H](OC(=O)Cc3ccccc3)[C@H]3[C@@H](OC(=O)Cc4ccccc4)[C@@H](C)C[C@]3(O)C1=O)C2(C)C` as the compound, how does the Ratio [1] read?
Answer: 1

Question: And the MIC80 [2]?
Answer: 853 µM (≈ 500 µg/mL)

Question: And the Ratio [3]?
Answer: 0.92

Question: And the fractional inhibitory concentration index (FICI) [4]?
Answer: 1.3

Question: And the Ratio [5]?
Answer: 0.88

Question: And the “fractional inhibitory concentration index (FICI)” value [7]?
Answer: 2

Question: And the inhibition [8]?
Answer: 15%

Question: And the MIC80 [9]?
Answer: 788 µM (≈ 462 µg/mL)

Question: What about the Ratio [10] of the same compound?
Answer: 1

Question: And the inhibition [11]?
Answer: 10%

Question: What about the Ratio [12] of the same compound?
Answer: 1

Question: What about the fractional inhibitory concentration index (FICI) [13] of the same compound?
Answer: 1.4

Question: And the logP [14]?
Answer: 4.91

Question: And the MIC80 [15]?
Answer: 756 µM (≈ 444 µg/mL)

Question: Which results are given for `CCCCC(CC)C(=O)O[C@@H]1[C@@H]2[C@@H](OC(=O)C(CC)CCCC)[C@]3(CC[C@H]4[C@@H](/C=C(\C)C(=O)[C@@]2(O)C[C@@H]1C)C4(C)C)CO3` (stereo partly specified)?
Answer: Ratio [1]: 1; MIC80 [2]: 830 µM (≈ 500 µg/mL); Ratio [3]: 0.96; fractional inhibitory concentration index (FICI) [4]: 1.3; Ratio [5]: 0.96; fractional inhibitory concentration index (FICI) [7]: 2; inhibition [8]: 20%; MIC80 [9]: 800 µM (≈ 482 µg/mL); Ratio [10]: 1; inhibition [11]: 30%; Ratio [12]: 1; fractional inhibitory concentration index (FICI) [13]: 1.4; logP [14]: 6.45; MIC80 [15]: 799 µM (≈ 482 µg/mL)

Question: With `COc1ccc(C(=O)O[C@@H]2[C@@H]3[C@@H](OC(=O)c4ccc(OC)cc4)[C@]4(CC[C@H]5[C@@H](/C=C(\C)C(=O)[C@@]3(O)C[C@@H]2C)C5(C)C)CO4)cc1` as the compound, how does the Ratio [1] read?
Answer: 1

Question: What about the MIC80 [2] of the same compound?
Answer: 809 µM (≈ 501 µg/mL)

Question: And the Ratio [3]?
Answer: 1.06

Question: What about the fractional inhibitory concentration index (FICI) [4] of the same compound?
Answer: 1.3

Question: And the Ratio [5]?
Answer: 0.95

Question: And the “fractional inhibitory concentration index (FICI)” value [7]?
Answer: 2

Question: What about the inhibition [8] of the same compound?
Answer: 80%

Question: And the MIC80 [9]?
Answer: 861 µM (≈ 533 µg/mL)

Question: And the Ratio [10]?
Answer: 1

Question: What about the inhibition [11] of the same compound?
Answer: 10%

Question: And the Ratio [12]?
Answer: 1

Question: And the fractional inhibitory concentration index (FICI) [13]?
Answer: 1.4

Question: What about the logP [14] of the same compound?
Answer: 4.51

Question: What about the MIC80 [15] of the same compound?
Answer: 776 µM (≈ 480 µg/mL)

Question: Which Ratio [1] does the source give for `C=C1CC[C@H]2[C@@H](/C=C(\C)C(=O)[C@@]3(O)C[C@H](C)[C@H](O)[C@@H]3[C@H]1OC(=O)c1cccc(Br)c1)C2(C)C` here?
Answer: 1

Question: What about the MIC80 [2] of the same compound?
Answer: 968 µM (≈ 501 µg/mL)

Question: And the Ratio [3]?
Answer: 0.91

Question: And the fractional inhibitory concentration index (FICI) [4]?
Answer: 1.3

Question: What about the Ratio [5] of the same compound?
Answer: 0.93

Question: What about the “fractional inhibitory concentration index (FICI)” value [7] of the same compound?
Answer: 2

Question: And the inhibition [8]?
Answer: 30%

Question: And the MIC80 [9]?
Answer: 884 µM (≈ 457 µg/mL)

Question: And the Ratio [10]?
Answer: 1

Question: And the inhibition [11]?
Answer: 85%

Question: And the Ratio [12]?
Answer: 1

Question: What about the fractional inhibitory concentration index (FICI) [13] of the same compound?
Answer: 1.4

Question: What about the logP [14] of the same compound?
Answer: 3.11

Question: What about the MIC80 [15] of the same compound?
Answer: 901 µM (≈ 466 µg/mL)
